HSF-1 act = HSF-1 activators, primary screen, NIH3T3-HGL cells, MG132 stress, luminescence, single point | NIH3T3-HGL HSF-1 luciferase reporter, 8 h; 100% = twice DMSO control signal | activation, % at 9 µM | hit rate 1.7% among 300,000 | AID 504408, 2011;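 active means mean replicate activation of at least 50% with a set share of replicates each reaching 50%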
HCV core dimer = inhibitors of HCV core protein dimerization, primary screen, biochemical, TR-FRET, high-throughput; TR-FRET GST/Flag-core106 dimerization, 1536-well; AID 1899, 2009; hit rate 0.33% among 300,000; inhibition, % at 5 µM;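 active means inhibition above the mean of all tested compounds plus 3 SD, set per screening campaign, cut at about 45% in these data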
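assay system = GST-tagged and Flag-tagged HCV core protein residues 1-106 | controls = unlabelled core106 and no-GST-core106 wells | incubation = compound-protein-antibody incubation 4 h at 22.5 °C | probe or stimulus = Eu donor and XL665 acceptor anti-tag antibodies | read-out = % inhibition based on acceptor/donor emission ratio | signal = TR-FRET 671 and 617 nm emission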
HSF1 inhib = HSF1 inhibitors in luciferase reporter cells, primary screen, cell-based, NIH3T3, luminescence; AID 2098, 2009; activity change, negative = inhibition, % at 7.5 µM (by protocol); hit rate 0.77% among 300,000; NIH3T3-HGL HSE-luciferase, MG132-induced, luminescence 8 h; active compounds read low;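 active means more than half of replicate wells show activity change below -50%, luminescence cut by over half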;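 further: luciferase reports HSF-1 transcriptional activity via heat shock element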
FID counter = compounds displacing fluorescent DNA intercalator, primary screen, artefact control for HCV NS3 helicase inhibitor project, biochemical, FID fluorescence; DNA fluorescent intercalator displacement; AID 1845, 2009; inhibition, % at 7.9 µM; hit rate 0.17% among 290,000; in the data active means inhibition above about 37%;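 further: higher means more ethidium bromide displaced from hairpin DNA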
NS3 helicase inh = inhibitors of HCV NS3 helicase, primary screen, biochemical, Cy5 molecular beacon fluorescence; NS3 helicase DNA unwinding; inhibition, % at 10.9 µM; hit rate 0.56% among 290,000; Hepatitis C virus NS3 helicase;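 active means inhibition above the mean of all tested compounds plus 3 SD, set per campaign, cut at about 35% in these data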
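System: Hepatitis C virus NS3 helicase domain fragment enzyme | Reagent: Annealed dual-labelled DNA beacon duplex, ATP-started | Compound dosing: 10.9 µM single point, 0.8% DMSO | Incubation: 1 h reaction at 25 °C, ATP-initiated | Technique: Cy5 fluorescence | Evaluation: Percent inhibition from t60/t0 fluorescence ratio | Benchmarks: Low DMSO, high thioflavine S at 110 µM | Replication: Singlicate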
HSP90 refold inh = HSP90 inhibitors, primary screen, cell lysate, luminescence; Rabbit reticulocyte lysate, luciferase refolding luminescence, 3 h; AID 1789, 2009; inhibition, % at 5.6 µM; Heat shock protein HSP 90 (rabbit reticulocyte lysate; luciferase refolding); hit rate 0.91% among 290,000;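 active means inhibition above the screen-wide mean plus 3 SD, computed separately per campaign, cut at about 16% in these data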;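 further: inhibitors lower the luminescence because luciferase stays unfolded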
Hits are given with their value; n = inactive; x = not tested or not shown. An excerpt weighted towards active compounds, which were near 3.9% of everything screened.

SMILES | HSF-1 act | HCV core dimer | HSF1 inhib | FID counter | NS3 helicase inh | HSP90 refold inh
O=C(/C=C/c1ccccc1Cl)NCCc1ccccc1 | 55 | n | n | n | n | n
Oc1ccc(-c2nc3ccccc3s2)c(O)c1 | 61 | n | n | n | n | n
CCOc1ccccc1C1N=C(c2ccc(OC)cc2)CC(c2ccccc2O)N1 (centres undefined) | 130 | n | n | n | n | n
Cc1ccc(CCNC(=O)C2CCN(S(=O)(=O)c3ccc4c(c3)NC(=O)CO4)CC2)cc1 | 68.4 | n | n | n | n | n
C/C(=N\NC(=O)c1cccc(N/N=C(\C)c2cc(O)ccc2O)c1)c1cc(O)ccc1O | 64 | n | n | n | n | n
CC(C)[C@H](NC(=O)OC(C)(C)C)c1nnc(S(=O)(=O)Cc2c(F)cccc2Cl)o1 | n | n | n | x | x | x
CC1CCN(CCCNC(=O)c2ccc3c(=O)n(Cc4ccc(Cl)cc4)c(=S)[nH]c3c2)CC1 | 79 | n | n | n | n | n
Oc1ccc(-c2n[nH]c(=S)n2-c2ccc3c(c2)OCCO3)c(O)c1 | n | n | n | n | n | 16
Cc1ccc(C(c2c(C)nn(-c3ccccc3)c2N)c2c(C)nn(-c3ccccc3)c2N)cc1 | 93 | n | n | n | n | n
Cc1ccnc(Nc2nc(-c3ccc(F)cc3)cs2)c1 | 80 | n | n | n | n | n
Oc1ccc(Br)cc1/C=N/n1c(-c2ccccc2)n[nH]c1=S | n | n | n | n | n | n
Nc1ccc2c(c1)C/C(=C/c1ccco1)C2=O | n | 93.7 | n | n | n | n
CCOc1ccc(-n2c(C)cc(/C=N/Nc3nc(C)cc(=O)[nH]3)c2C)cc1 | n | n | n | n | n | n
Nc1nc(-c2ccccc2)c(-c2ccccc2)o1 | n | n | n | n | n | n
Cc1nc(-c2ccc(C(=O)Nc3cccc(Br)c3)cc2)cs1 | 56 | n | n | n | n | n
Cc1cc(Nc2ccccc2)cc(=O)n1C | n | n | n | x | x | x
C=CCC(C#Cc1ccc(C)cc1)N(CC)CC (centres undefined) | n | n | n | n | n | n
O=C(CSc1cccc2cccnc12)N1CCCC1 | 60 | n | n | n | n | n
COc1ccc2cc3c(N)nn(C(=O)c4ccc(Cl)c([N+](=O)[O-])c4)c3nc2c1 | n | 48 | n | n | n | n
CCOC(=O)c1c(C)[nH]c(C)c1S(=O)(=O)N1CCC(c2ccccc2)C1 (centres undefined) | n | n | n | n | n | n
Cc1onc(-c2c(F)cccc2Cl)c1C(=O)NCc1ccc2c(c1)OCO2 | n | n | n | n | n | n
Cc1cccc(NC(=O)CCNC(=O)c2ccco2)c1 | 58 | n | n | n | n | n
COc1ccc(NC(=O)/C(Cl)=C(/Cl)S(=O)Cc2ccccc2)cn1 (centres undefined) | n | n | -93 | n | n | n
O=C(CCn1c(=S)oc2ccccc21)NC1CCCCCC1 | n | n | -70.6 | n | n | n
O=C(Nc1ccc(Cl)cn1)c1ccc([N+](=O)[O-])o1 | 140 | x | n | n | n | n
SMILES | HSF-1 act | HCV core dimer | HSF1 inhib | FID counter | NS3 helicase inh | HSP90 refold inh
O=C(NCC1CCCO1)c1nn2c(C(F)(F)F)cc(-c3cc(Br)cs3)nc2c1Br (centres undefined) | 62 | n | n | n | n | n
Brc1ccc(COc2cccc3cccnc23)cc1 | 65 | n | n | x | x | x
COC(=O)c1cc(S(=O)(=O)N2CCOCC2)c(Cl)cc1N1CCOCC1 | n | n | n | n | n | n
CCC(=O)N1CCN(c2cc(C)ccc2C)CC1 | n | n | n | n | n | n
COc1cc(/C=C/c2ccc3cccc(O)c3n2)cc(Cl)c1OC | 72 | n | n | n | n | n
CC(C)(C)NC(=O)C(c1ccc(F)cc1)N(Cc1ccco1)C(=O)CCC(=O)Nc1nccs1 (centres undefined) | n | n | n | n | n | n
O=C1C2CCCN2c2ccc(S(=O)(=O)N3CCOCC3)cc2N1Cc1cccc(C(F)(F)F)c1 (centres undefined) | n | n | -85 | n | n | n
O=C(NCc1ccc(Cl)cc1)c1ccc(CSc2nc3ccncc3[nH]2)cc1 | n | n | n | n | n | n
Clc1cccc(-c2nc(NCCN3CCOCC3)c3ccccc3n2)c1 | n | n | n | n | n | n
Cc1oc2ccc(OCc3ccccc3Cl)cc2c1C(=O)O | n | x | n | n | n | n
COC(=O)c1cccc(NC(=O)Nc2ccc(Cl)c(Cl)c2)c1 | n | n | n | n | n | n
COc1ccc(C2CC(O)(c3ccccc3)Oc3cc(OC)c(OC)c(OC)c32)cc1 (centres undefined) | n | n | n | x | x | x
c1ccc(-n2cc(CN3CCCC(CN4CCCC4)C3)c(-c3ccc4c(c3)OCO4)n2)cc1 (centres undefined) | n | n | n | 40 | n | n
O=S(=O)(CC(CN1CCCCC1)N1CCCCC1)c1ccc2ccccc2c1 (centres undefined) | 90.1 | x | n | n | n | n
C=CCSc1n[nH]c(-c2ccccc2)n1 | n | n | n | n | n | n
CC(/C=C\c1cccnc1)=C/C(=O)O | n | n | n | n | n | n
CCOC(=O)Cc1csc(NC(=O)c2ccc(Br)s2)n1 | n | n | n | n | n | 16.4
O=C(c1ccc([N+](=O)[O-])o1)N1CCN(c2nc3ccc(F)cc3s2)CC1 | n | n | n | x | x | x
CC(C)CC(NC(=O)CCC(=O)OCC(=O)[C@@]1(O)CCC2[C@@H]3CCC4=CC(=O)C=C[C@]4(C)C3[C@@H](O)C[C@@]21C)C(=O)O (some centres undefined) | n | n | -53 | n | n | n
CCN(c1ccc(OC)cc1)S(=O)(=O)c1nnc(NC(=O)COc2ccc(C)cc2)s1 | n | 56 | n | n | n | n
CC(C)(C)c1ccc(CS(=O)CC(O)CO)cc1 (centres undefined) | n | n | n | n | n | n
Oc1c(/C=N/c2ccccn2)sc2ccccc12 | n | n | n | n | n | n
O=S(=O)(Nc1ccc2c(c1)OCCO2)c1cccs1 | n | n | -63 | n | n | n
CC(=O)c1ccc(NC(=O)C2CCN(S(=O)(=O)c3ccc4c(c3)N(C(C)=O)CCO4)CC2)cc1 | n | n | n | n | n | n
